Reference: article PMC7610535 (Nature chemical biology, 2020)

How the values were obtained:
[1] = molecular target: T1, AURORA-A (Homo sapiens, UniProt O14965); assay: Immunoblot of AURORA-A in compound-treated MV4-11 cells; type: cell-based; details: 6 hours
T1 sequence (O14965 1-403): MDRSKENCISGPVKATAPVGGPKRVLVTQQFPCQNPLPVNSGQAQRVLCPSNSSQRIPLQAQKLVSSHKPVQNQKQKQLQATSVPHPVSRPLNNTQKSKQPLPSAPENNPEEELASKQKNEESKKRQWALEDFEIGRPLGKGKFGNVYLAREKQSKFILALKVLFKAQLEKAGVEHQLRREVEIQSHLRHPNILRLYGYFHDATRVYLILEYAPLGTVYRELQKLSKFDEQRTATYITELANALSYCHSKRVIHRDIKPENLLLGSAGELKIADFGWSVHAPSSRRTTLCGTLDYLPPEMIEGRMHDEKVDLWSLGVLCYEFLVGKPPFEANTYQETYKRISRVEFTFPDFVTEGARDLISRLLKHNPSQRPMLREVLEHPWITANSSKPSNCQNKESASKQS

[2] = system: AURORA-A mRNA; assay: Quantitative real-time PCR of AURORA-A mRNA in MV4-11 cells; type: cell-based, human; details: 0.1 µM
In short: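 MV4-11 cells were exposed for 6 h, and RNA and protein were isolated in parallel. AURORA-A mRNA was measured by RT-qPCR and normalised to DMSO-treated control cells; bars are means of technical replicates.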

[3] = molecular target: T1, AURORA-A; assay: Immunoblot of AURORA-A in U2OS, HLE and IMR5 cells; type: cell-based; details: HLE and IMR5 cell lines
In short: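 U2OS and HLE cells were exposed to a range of concentrations for 6 h. IMR5 cells were exposed for 6 h, or at 1 µM alongside siRNA knockdown of AURORA-A/B. Lysis was in RIPA buffer for 20 min at 4 °C, and protein was quantified by BCA. Samples were separated by Bis-Tris PAGE, blotted onto PVDF, blocked in 5% milk/TBS-T and probed overnight at 4 °C.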

[4] = molecular target: T1, AURORA-A; assay: Quantitative SILAC mass spectrometry: AURORA-A level in MV4-11 cells; type: cell-based; details: 0.1 µM, 6 hours
[5] = system: MV4-11 cells; assay: Quantitative SILAC mass spectrometry: relative protein abundance in MV4-11 cells; type: cell-based, human; details: 0.1 µM
[6] = molecular target: CEREBLON thalidomide-binding domain (TBD) (Homo sapiens, UniProt Q96SW2); assay: Isothermal titration calorimetry, CEREBLON-TBD into JB170
CEREBLON thalidomide-binding domain (TBD), sequence (Q96SW2 320-428): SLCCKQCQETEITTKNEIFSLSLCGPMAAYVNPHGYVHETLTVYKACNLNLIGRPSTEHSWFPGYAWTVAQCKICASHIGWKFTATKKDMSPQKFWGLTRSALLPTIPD

[7] = alamarBlue cell viability assay, MV4-11 cells; type: cell-based; details: human
In short: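 MV4-11 cells (6 x10^3 per well) were exposed for various times, with compound refreshed every 24 h. Viability was read with alamarBlue HS reagent as fluorescence (excitation 550 nm, emission 600 nm).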

[8] = molecular target: AURORA-B^E162T (Homo sapiens, UniProt Q96GD4, E161T); assay: Immunoblot of HA-tagged AURORA-B swap mutant in MV4-11 cells; type: cell-based; details: 6 hours
AURORA-B^E162T, sequence (Q96GD4 1-345 isoform Q96GD4-5 E162T): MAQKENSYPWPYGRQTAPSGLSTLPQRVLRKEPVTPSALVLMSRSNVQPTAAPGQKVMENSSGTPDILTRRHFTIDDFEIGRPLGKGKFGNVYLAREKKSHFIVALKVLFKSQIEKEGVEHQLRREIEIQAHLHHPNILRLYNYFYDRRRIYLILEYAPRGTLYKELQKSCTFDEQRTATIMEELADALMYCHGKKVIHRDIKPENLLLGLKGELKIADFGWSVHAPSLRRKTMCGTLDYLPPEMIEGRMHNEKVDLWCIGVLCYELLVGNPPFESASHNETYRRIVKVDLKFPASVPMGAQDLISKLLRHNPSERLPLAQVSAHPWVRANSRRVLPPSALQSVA

[9] = molecular target: AURORA-B^R160L,E162T,K165R (Homo sapiens, UniProt Q96GD4, E161T/K164R/R159L); assay: Immunoblot of HA-tagged AURORA-B swap mutant x3 in MV4-11 cells; type: cell-based; details: 6 hours
AURORA-B^R160L,E162T,K165R, sequence (Q96GD4 1-345 isoform Q96GD4-5 R160L/E162T/K165R): as the sequence (Q96GD4 1-345 isoform Q96GD4-5 E162T) above, with R160L, K165R counted along it

[10] = molecular target: T2, ACAD10 (Homo sapiens, UniProt Q6JQN1); assay: Kinobead selectivity profiling: ACAD10; type: binding
T2 sequence (Q6JQN1 1-1059): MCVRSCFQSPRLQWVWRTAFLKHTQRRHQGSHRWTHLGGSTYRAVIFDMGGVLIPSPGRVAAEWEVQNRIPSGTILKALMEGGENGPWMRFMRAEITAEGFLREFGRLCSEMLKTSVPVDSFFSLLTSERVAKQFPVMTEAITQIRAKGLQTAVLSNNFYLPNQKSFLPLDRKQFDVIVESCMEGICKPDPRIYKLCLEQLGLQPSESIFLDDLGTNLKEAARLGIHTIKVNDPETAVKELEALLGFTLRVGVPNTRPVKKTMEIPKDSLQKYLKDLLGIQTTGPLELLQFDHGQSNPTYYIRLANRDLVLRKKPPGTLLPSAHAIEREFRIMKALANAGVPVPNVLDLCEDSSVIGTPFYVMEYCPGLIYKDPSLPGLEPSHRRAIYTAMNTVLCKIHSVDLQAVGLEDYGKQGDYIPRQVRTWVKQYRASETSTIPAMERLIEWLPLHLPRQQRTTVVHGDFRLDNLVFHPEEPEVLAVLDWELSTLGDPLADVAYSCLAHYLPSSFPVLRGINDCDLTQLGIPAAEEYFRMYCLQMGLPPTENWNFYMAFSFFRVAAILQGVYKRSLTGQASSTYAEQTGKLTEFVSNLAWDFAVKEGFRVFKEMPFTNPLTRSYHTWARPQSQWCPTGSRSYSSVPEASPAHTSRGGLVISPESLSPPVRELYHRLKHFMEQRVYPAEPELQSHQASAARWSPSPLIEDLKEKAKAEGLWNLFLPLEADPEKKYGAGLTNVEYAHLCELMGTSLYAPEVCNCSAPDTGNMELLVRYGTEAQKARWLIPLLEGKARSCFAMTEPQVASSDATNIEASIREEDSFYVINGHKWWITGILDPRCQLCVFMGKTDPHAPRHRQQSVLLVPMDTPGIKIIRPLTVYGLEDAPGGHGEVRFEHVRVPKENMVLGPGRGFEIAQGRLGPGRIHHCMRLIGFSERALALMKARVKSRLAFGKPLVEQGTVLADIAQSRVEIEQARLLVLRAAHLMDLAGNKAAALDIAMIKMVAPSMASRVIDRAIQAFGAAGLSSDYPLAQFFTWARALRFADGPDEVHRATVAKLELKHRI

- reduction of AURORA-A levels (in words) ([1]; 10 nM): reduced AURORA-A levels modestly
- reduction of AURORA-A levels (in words) ([1]; 100 nM and 1 µM): substantial degradation
- degrader activity on co-incubation with alisertib or thalidomide [1]: abolished its degrader activity
- depletion of AURORA-A under proteasomal inhibition by MG132 ([1]; MG132 10 µM): completely blocked
- depletion of AURORA-A under inhibition of cullin neddylation by MLN4924 ([1]; MLN4924 3 µM): completely blocked
- AURORA-A depletion (in words) [3]: rapid AURORA-A depletion in all cases
- decrease of AURORA-A levels compared to alisertib-treated cells [4]: 73%
- decrease of AURORA-A levels compared to untreated cells [4]: 57%
- Kd [6]: 6.88 µM
- JB170-mediated degradation of AURORA-B^E162T with respect to AURORA-A [8]: strongly attenuated
- JB170-mediated degradation of AURORA-B^R160L,E162T,K165R with respect to AURORA-A [9]: strongly attenuated
- Kd [10]: 0.253 µM
SMILES: COc1cc(Nc2ncc3c(n2)-c2ccc(Cl)cc2C(c2c(F)cccc2OC)=NC3)ccc1C(=O)NCCOCCOCCNC(=O)COc1cccc2c1C(=O)N(C1CCC(=O)NC1=O)C2=O (stereo not shown) [JB170]
- AURORA-A mRNA levels [2]: not reduced
- destabilization of CEREBLON neosubstrates (GSPT1, CSNK1A1, ZFP91, IZKF1/3) ([5]; 6 hours): none was destabilized
- depletion of other proteins (p<0.05, log2FC<-1) ([5]; 6 hours, 4,259 proteins, including AURORA-B): no additional protein was depleted
- viability at 72 h, 1 µM [7]: 32%
